The values that follow come from ChEMBL document CHEMBL1122721, “Synthesis and antiarrhythmic activity of new 1-[1-[2-[3-(alkylamino)-2-hydroxypropoxy]phenyl]vinyl]-1 H-imidazoles and related compounds” (J Med Chem, 1984).

Each structure is given as a SMILES string.

For one assay, the species on record is Cavia porcellus. Put plainly: Maximal follow rate showing the contractile frequencies of atria to electrical stimulation 10 min after incubation with right atria of guinea pig. Note: test concentration or dose not given here. The assay is classed as functional. The gist of the method: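 Isolated right atria driven by electrical stimulation (Dawes' method). Maximal follow rate, the highest contractile frequency the atria follow, measured as an index of refractory period 10 min after incubation with compound.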

The target in assay [1] is Adrenergic receptor beta (Cavia porcellus). Put plainly: Beta adrenergic receptor blocking activity measured by the inotropic effect was determined 1 hr after pretreament of the right atria in guinea pig.
Assay [2] has the same target. Put plainly: Beta adrenergic receptor blocking activity measured by the chronotropic effect was determined 1 hr after pretreatment of the right atria in guinea pig.

By pA2 is commonly meant a measure of antagonist potency on a negative log scale. For the compound `C=C(c1c(Cl)ccc(Cl)c1OCC(O)CNC(C)(C)C)n1ccnc1` (stereo not drawn), in the assay listed under Cavia porcellus, the Decrease was 26.3%. The pA2 amounted to 5.41 in assay [1] and 5.27 in assay [2].
In the case of `C=C(c1cc(Cl)cc(Cl)c1OCC(O)CNC(C)C)n1ccnc1` (stereo not drawn), the Decrease in the assay listed under Cavia porcellus was 27.5%. Also, the pA2 in assay [1] was found to be 6.64; in assay [2], 6.5.
In the case of `C=C(c1ccccc1OCC(O)CNC(C)C)n1ccnc1` (stereo not drawn), the Decrease in the assay filed under Cavia porcellus is recorded as 27.1%. Moreover, the pA2 in assay [1] and in assay [2] was 6.89 each time.
`C=C(c1cc(Cl)ccc1OCC(O)CNC(C)C)n1ccnc1` (stereo not drawn): the Decrease in the assay listed under Cavia porcellus worked out at 27.1%. In addition, the pA2 in assay [1] amounted to 6.41; in assay [2], 6.3.
The matching figures for `CC(C)NCC(O)COc1ccccc1Cn1cccn1` (stereo not drawn): 28.7%, 7.54 and 7.42.
Regarding `C=C(c1ccccc1OCC(O)CNC(C)C)n1cnc(C(=O)OCC)c1C` (stereo not drawn), the figures for the pA2 in assay [1] and in assay [2] were 6.37 and 6.15, respectively.
As for `C=C(c1ccccc1OCC(O)CNC(C)(C)C)n1ccnc1` (stereo not drawn), the Decrease in the assay listed under Cavia porcellus was 14.1%. Also, the values for the pA2 in assay [1] and in assay [2] were 8.01 and 7.69, respectively.
`C=C(c1cc(Cl)ccc1OCC(O)CNC(C)C)n1cccn1` (stereo not drawn) registered a Decrease in the assay filed under Cavia porcellus of 14.3%. The values for the pA2 in assay [1] and in assay [2] were 6.74 and 6.76, respectively.
For `C=C(c1ccccc1OCC(O)CN1CCCC1)n1ccnc1` (stereo not drawn), in that order: 16.7%, 6.15 and 6.13.
In turn, `C=C(c1ccccc1OCC(O)CNC(C)(C)C)n1ccnc1C` (stereo not drawn) displayed a Decrease in the assay listed under Cavia porcellus of 27.1%. Moreover, the pA2 in assay [1] and in assay [2] was 6.97 throughout.
`C=C(c1cccc(OC)c1OCC(O)CNC(C)C)n1ccnc1` (stereo not drawn) had a Decrease in the assay listed under Cavia porcellus of 29%. In addition, the pA2 in assay [1] was determined as 6.99; in assay [2] it was 6.64.
In the assay filed under Cavia porcellus, `C=C(c1ccccc1OCC(O)CNC(C)C)n1ccc(=O)cc1` (stereo not drawn) gave a Decrease of 13%. The pA2 in assay [1] was determined as 6.19; in assay [2], 6.2.
In turn, `C=C(c1ccccc1OCC(O)CNC(C)C)n1c(C)cnc1CC` (stereo not drawn) returned a Decrease in the assay filed under Cavia porcellus of 9.1%. Also, the pA2 in assay [1] is listed as 6.17; in assay [2] it was 5.8.
The matching figures for `C=C(c1c(C)ccc(C)c1OCC(O)CNC(C)(C)C)n1ccnc1` (stereo not drawn): 17.1%, 6.47 and 6.36.
The matching figures for `C=C(c1ccccc1OCC(O)CNC(C)C)n1ccnc1C` (stereo not drawn): 15%, 6.24 and 6.24.
For the compound `C=C(c1cc(C)cc(C)c1OCC(O)CNC(C)C)n1ccnc1` (stereo not drawn), the Decrease in the assay filed under Cavia porcellus is reported as 25.9%. Further, the pA2 in assay [1] is given as 6.31; in assay [2], 5.55.
As for `C=C(c1ccccc1OCC(O)CNC(C)C)n1cnc2ccccc21` (stereo not drawn), the Decrease in the assay listed under Cavia porcellus worked out at 16.8%. In addition, the pA2 is given as 6.46 in assay [1] and 6.67 in assay [2].
For `C=C(c1cc(Cl)cc(C)c1OCC(O)CNC(C)(C)C)n1ccnc1` (stereo not drawn), in the assay filed under Cavia porcellus, the Decrease amounted to 27.3%. In addition, the pA2 in assay [1] was determined as 5.04; in assay [2] it was 5.49.
For `C=C(c1cccc(Cl)c1OCC(O)CNC(C)C)n1ccnc1` (stereo not drawn), in that order: 28.2%, 5.63 and 5.66.
Turning to `C=C(c1ccc(Cl)cc1OCC(O)CNC(C)C)n1ccnc1` (stereo not drawn), the Decrease in the assay filed under Cavia porcellus is reported as 26.3%. The results for the pA2 in assay [1] and in assay [2] were 5.95 and 5.86, respectively.
Compound `C=C(c1ccccc1OCC(O)CNC(C)C)n1cccn1` (stereo not drawn) had a Decrease in the assay listed under Cavia porcellus of 21.6%. Besides, the pA2 in assay [1] was found to be 7.75; in assay [2], 7.44.
For `CC(C)NCC(O)COc1ccccc1C(C)n1ccnc1` (stereo not drawn), in that order: 15.6%, 6.83 and 6.9.
In the assay listed under Cavia porcellus, `C/C=C(\c1ccccc1OCC(O)CNC(C)(C)C)n1ccnc1` (stereo not drawn) displayed a Decrease of 14.5%. In addition, the pA2 in assay [1] turned out to be 7.3; in assay [2], 7.19.
